Experimental data from ChEMBL document CHEMBL5338774, “Quinazoline-2-Carboxamides as Selective PET Radiotracers for Matrix Metalloproteinase-13 Imaging in Atherosclerosis” (J Med Chem, 2023).

Key:
Stromelysin-2 = Stromelysin-2 (Homo sapiens, UniProt P09238); experiment: Inhibition of human recombinant MMP-10 using […]-Pro-Lys-Pro-Val-Glu-Nval-Trp-Arg-Lys(Dnp)-NH2 as substrate preincubated for 30 mins followed by substrate addition by fluorescence based analysis
Interstitial collagenase = biological target: T1, Interstitial collagenase (Homo sapiens, UniProt P03956); experiment: Inhibition of human recombinant MMP-1 incubated for 30 mins by fluorescence based analysis
T1 sequence (P03956 whole entry): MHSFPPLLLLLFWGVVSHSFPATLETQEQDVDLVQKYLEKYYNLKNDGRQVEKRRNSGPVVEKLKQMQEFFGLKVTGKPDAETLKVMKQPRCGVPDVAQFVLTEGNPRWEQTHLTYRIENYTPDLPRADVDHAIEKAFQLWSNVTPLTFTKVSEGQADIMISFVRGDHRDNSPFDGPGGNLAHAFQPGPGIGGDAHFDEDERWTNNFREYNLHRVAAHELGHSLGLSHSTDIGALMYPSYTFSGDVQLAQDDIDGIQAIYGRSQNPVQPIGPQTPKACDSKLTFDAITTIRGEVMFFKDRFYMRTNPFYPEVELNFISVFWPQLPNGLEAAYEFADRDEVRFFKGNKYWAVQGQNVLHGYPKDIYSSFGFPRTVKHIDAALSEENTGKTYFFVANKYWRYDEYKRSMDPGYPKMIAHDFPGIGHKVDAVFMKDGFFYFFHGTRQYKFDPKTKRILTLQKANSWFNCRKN

Collagenase 3 = Collagenase 3 (Homo sapiens, UniProt P45452); experiment: Inhibition of human recombinant MMP-13 using Mca-Lys-Pro-Leu-GlyLeu-Dpa-Ala-Arg-NH2 as substrate preincubated for 30 mins followed by substrate addition by fluorescence based analysis
[1] = biological target: 72 kDa type IV collagenase (Homo sapiens, UniProt P08253); experiment: Inhibition of human recombinant MMP-2 incubated for 30 mins by fluorescence based analysis
Neutrophil collagenase = Neutrophil collagenase (Homo sapiens, UniProt P22894); experiment: Inhibition of human recombinant MMP-8 incubated for 30 mins by fluorescence based analysis
[2] = biological target: Matrix metalloproteinase-9 (Homo sapiens, UniProt P14780); experiment: Inhibition of human recombinant MMP-9 incubated for 30 mins by fluorescence based analysis
[3] = Drug distribution in western atherogenic diet fed ApoE-/- mouse myocardium assessed as myocardial retention at […], iv administered as bolus injection measured for 60 mins by PET analysis; format: ADME, organism-based; conditions: in vivo, 1 h
In short: (§1)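 A 10 min transmission scan preceded tail-vein IV bolus of radiotracer (~7.5 MBq, over 30 s) in diet-fed ApoE-/- mice. Dynamic whole-body PET ran for 60 min (4×15 s, 4×1 min, 11×5 min frames), corrected for attenuation and scatter, 3D-OSEM/MAP reconstruction. Volumetric organ ROIs gave %ID·cc⁻¹ time-activity curves; n = 2 per group.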

[4] = Drug distribution in western atherogenic diet fed ApoE-/- mouse liver at […], iv administered as bolus injection measured for 60 mins by PET analysis; format: ADME, organism-based; conditions: in vivo, 1 h; in short: as §1
[5] = Drug distribution in western atherogenic diet fed ApoE-/- mouse myocardium assessed as compound remaining at […], iv administered as bolus injection measured for 30 mins by gamma counter analysis; format: ADME, organism-based; conditions: in vivo, 0.5 h
In short: (§2)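 Diet-fed male ApoE-/- mice (39 ± 5 g, n = 4-6) under 2% isoflurane received radiotracer (~7.5 MBq, 100-200 µL) IV by tail-vein bolus over 30 s. After 30 min, blood was taken by cardiac puncture, then PBS/formalin perfusion and organ dissection. Uptake is decay-corrected %ID normalized to tissue mass (%ID/g).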

[6] = Drug distribution in western atherogenic diet fed ApoE-/- mouse intestine at […], iv administered as bolus injection measured for 30 mins by gamma counter analysis; format: ADME, organism-based; conditions: in vivo, 0.5 h; in short: as §2
[7] = Drug distribution in western atherogenic diet fed ApoE-/- mouse bone at […], iv administered as bolus injection measured for 30 mins by gamma counter analysis; format: ADME, organism-based, Bone element; conditions: in vivo, 0.5 h; in short: as §2
[8] = Drug distribution in western atherogenic diet fed ApoE-/- mouse kidney at […], iv administered as bolus injection measured for 30 mins by gamma counter analysis; format: ADME, organism-based; conditions: in vivo, 0.5 h; in short: as §2
[9] = Stability of compound in 10% EtOH/saline assessed as compound degradation measured upto 75 mins by analytical radio-HPLC analysis; format: physicochemical; conditions: buffer, 1.25 h
In short: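 Radiotracer formulated in 10% EtOH/0.9% saline was held at room temperature up to 75 min. Samples were analysed by analytical radio-HPLC (C18, 0.1 M ammonium formate/ACN gradient, 1 mL·min⁻¹).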

[10] = Drug distribution in western atherogenic diet fed ApoE-/- mouse stomach at […], iv administered as bolus injection measured for 30 mins by gamma counter analysis; format: ADME, organism-based; conditions: in vivo, 0.5 h; in short: as §2
[11] = Drug distribution in western atherogenic diet fed ApoE-/- mouse lung at […], iv administered as bolus injection measured for 30 mins by gamma counter analysis; format: ADME, organism-based; conditions: in vivo, 0.5 h; in short: as §2
[12] = Octanol/PBS distribution coefficient, logD of compound at pH 7.4 incubated for 10 mins under shaking condition by gamma counter analysis; format: physicochemical
In short: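 Radiotracer partitioning between 1-octanol and 1× PBS at pH 7.4. Mean ± standard error of two independent experiments, each in quadruplicate.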

[13] = Drug distribution in western atherogenic diet fed ApoE-/- mouse pancreas at […], iv administered as bolus injection measured for 30 mins by gamma counter analysis; format: ADME, organism-based; conditions: in vivo, 0.5 h; in short: as §2
[14] = Drug distribution in western atherogenic diet fed ApoE-/- mouse kidney at […], iv administered as bolus injection measured for 60 mins by PET analysis; format: ADME, organism-based; conditions: in vivo, 1 h; in short: as §1
[15] = Drug distribution in western atherogenic diet fed ApoE-/- mouse brain at […], iv administered as bolus injection measured for 30 mins by gamma counter analysis; format: ADME, organism-based; conditions: in vivo, 0.5 h; in short: as §2
[16] = Drug distribution in western atherogenic diet fed ApoE-/- mouse fat tissue at […], iv administered as bolus injection measured for 30 mins by gamma counter analysis; format: ADME, organism-based, Adipose tissue; conditions: in vivo, 0.5 h; in short: as §2
[17] = Drug distribution in western atherogenic diet fed ApoE-/- mouse aortic plaques at […], iv administered as bolus injection measured for 30 mins by Oil Red O staining based autoradiography; format: ADME, organism-based, Aorta; conditions: in vivo, 0.5 h
In short: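 Male ApoE-/- mice were fed a western atherogenic diet from 8 weeks of age for 13-16 weeks. Radiotracer (~7.5 MBq) was given IV by tail-vein bolus over 30 s. Blocking: unlabelled tracer analogue (2.5 mg/kg; DMA/propylene glycol/PEG400/water) or WAY170523 (7.5 mg/kg; DMSO/PEG400/water), both IV 15 min before. At 30 min, perfused aortae were exposed to a phosphor screen for 10 half-lives (%ID·mm⁻²), with ORO staining.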

[18] = Drug distribution in western atherogenic diet fed ApoE-/- mouse muscle tissue at […], iv administered as bolus injection measured for 30 mins by gamma counter analysis; format: ADME, organism-based; conditions: in vivo, 0.5 h; in short: as §2
[19] = Stability in western atherogenic diet fed ApoE-/- mouse plasma assessed as intact compound level at ~75 MBq, iv administered as bolus injection and measured after 30 mins by gamma counter analysis; format: ADME, organism-based; conditions: read-out: Stability
In short: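 Blood was drawn by cardiac puncture into K₂EDTA tubes 30 min after IV radiotracer in diet-fed ApoE-/- mice. Optional IV pretreatment 15 min before: unlabelled analogue 2.5 mg/kg or WAY170523 7.5 mg/kg. Pooled protein-free plasma was spiked with standard and run on radio-HPLC (C18, ammonium formate/ACN). Fractions were collected each minute and gamma-counted to give the parent fraction.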

[20] = Tmax in western atherogenic diet fed ApoE-/- mouse blood at […], iv administered as bolus injection measured for 60 mins by PET analysis; format: ADME, organism-based; conditions: in vivo, 1 h; in short: as §1
[21] = Drug distribution in western atherogenic diet fed ApoE-/- mouse blood assessed as compound remaining at […], iv administered as bolus injection measured for 30 mins by gamma counter analysis; format: ADME, organism-based; conditions: in vivo, 0.5 h; in short: as §2
[22] = Drug distribution in western atherogenic diet fed ApoE-/- mouse spleen at […], iv administered as bolus injection measured for 30 mins by gamma counter analysis; format: ADME, organism-based; conditions: in vivo, 0.5 h; in short: as §2

Stromelysin-2, sequence (P09238 whole entry): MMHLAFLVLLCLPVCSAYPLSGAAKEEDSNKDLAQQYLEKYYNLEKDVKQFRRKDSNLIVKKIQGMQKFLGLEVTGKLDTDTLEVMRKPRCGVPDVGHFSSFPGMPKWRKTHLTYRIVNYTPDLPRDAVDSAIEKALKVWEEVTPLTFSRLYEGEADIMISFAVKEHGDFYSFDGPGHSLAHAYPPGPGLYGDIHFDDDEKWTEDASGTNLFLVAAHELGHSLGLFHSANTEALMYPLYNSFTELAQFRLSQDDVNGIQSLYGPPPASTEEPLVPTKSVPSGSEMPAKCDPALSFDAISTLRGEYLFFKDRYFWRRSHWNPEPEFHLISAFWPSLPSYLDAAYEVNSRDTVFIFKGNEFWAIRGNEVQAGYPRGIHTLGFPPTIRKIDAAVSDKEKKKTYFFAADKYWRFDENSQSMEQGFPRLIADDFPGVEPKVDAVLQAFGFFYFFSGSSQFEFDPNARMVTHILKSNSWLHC
Neutrophil collagenase, sequence (P22894 whole entry): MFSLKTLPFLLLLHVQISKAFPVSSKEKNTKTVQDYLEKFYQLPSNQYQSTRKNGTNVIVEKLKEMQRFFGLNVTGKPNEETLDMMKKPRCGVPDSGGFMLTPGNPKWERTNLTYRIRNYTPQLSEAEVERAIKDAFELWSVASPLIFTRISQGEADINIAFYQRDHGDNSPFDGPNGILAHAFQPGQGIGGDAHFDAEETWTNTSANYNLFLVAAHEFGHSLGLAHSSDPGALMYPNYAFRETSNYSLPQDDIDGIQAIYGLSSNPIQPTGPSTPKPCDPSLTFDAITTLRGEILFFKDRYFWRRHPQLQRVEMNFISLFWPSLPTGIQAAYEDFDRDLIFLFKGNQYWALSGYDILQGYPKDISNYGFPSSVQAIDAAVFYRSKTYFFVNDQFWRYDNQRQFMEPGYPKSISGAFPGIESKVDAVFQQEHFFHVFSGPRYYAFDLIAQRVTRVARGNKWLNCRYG
Matrix metalloproteinase-9, sequence (P14780 whole entry): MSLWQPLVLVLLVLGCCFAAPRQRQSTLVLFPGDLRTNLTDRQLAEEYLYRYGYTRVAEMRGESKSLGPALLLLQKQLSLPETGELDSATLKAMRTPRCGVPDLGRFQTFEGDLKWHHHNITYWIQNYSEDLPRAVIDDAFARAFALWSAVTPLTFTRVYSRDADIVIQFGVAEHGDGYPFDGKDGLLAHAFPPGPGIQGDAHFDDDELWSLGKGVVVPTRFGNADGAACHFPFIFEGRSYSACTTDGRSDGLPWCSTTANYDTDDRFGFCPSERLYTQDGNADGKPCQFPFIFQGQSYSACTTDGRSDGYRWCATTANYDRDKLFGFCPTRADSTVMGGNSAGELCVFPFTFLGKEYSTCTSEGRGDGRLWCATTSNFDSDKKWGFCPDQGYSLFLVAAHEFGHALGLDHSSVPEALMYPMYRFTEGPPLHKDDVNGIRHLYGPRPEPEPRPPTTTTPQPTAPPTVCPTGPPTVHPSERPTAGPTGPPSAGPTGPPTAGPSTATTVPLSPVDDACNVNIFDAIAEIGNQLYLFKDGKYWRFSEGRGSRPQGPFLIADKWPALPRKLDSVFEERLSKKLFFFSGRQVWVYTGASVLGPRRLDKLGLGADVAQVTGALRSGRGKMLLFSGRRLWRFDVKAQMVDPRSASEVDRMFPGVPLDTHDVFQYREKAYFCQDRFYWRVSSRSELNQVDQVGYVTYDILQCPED
72 kDa type IV collagenase, sequence (P08253 whole entry): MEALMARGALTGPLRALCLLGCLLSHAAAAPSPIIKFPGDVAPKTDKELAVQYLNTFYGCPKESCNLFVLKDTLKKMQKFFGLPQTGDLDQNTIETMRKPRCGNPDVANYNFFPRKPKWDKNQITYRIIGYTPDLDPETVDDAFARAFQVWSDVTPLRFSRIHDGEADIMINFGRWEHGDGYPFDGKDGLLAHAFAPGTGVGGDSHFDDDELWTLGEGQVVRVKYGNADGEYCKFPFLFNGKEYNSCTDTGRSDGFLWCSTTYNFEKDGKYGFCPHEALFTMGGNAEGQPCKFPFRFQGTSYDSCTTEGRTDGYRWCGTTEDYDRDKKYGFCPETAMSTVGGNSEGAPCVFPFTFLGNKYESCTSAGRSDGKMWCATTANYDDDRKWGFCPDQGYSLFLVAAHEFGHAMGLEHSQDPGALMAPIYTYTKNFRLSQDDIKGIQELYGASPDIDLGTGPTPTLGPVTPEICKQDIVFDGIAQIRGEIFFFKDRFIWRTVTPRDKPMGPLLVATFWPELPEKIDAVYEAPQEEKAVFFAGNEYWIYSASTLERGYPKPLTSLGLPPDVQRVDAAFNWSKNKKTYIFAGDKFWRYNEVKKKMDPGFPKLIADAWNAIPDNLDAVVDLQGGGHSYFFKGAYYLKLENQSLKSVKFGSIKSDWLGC

Row | SMILES | IC50 (Stromelysin-2) [µM] | IC50 (Interstitial collagenase) [µM] | IC50 (Collagenase 3) [nM] | IC50 [1] [µM] | IC50 (Neutrophil collagenase) [nM] | IC50 [2] [µM] | also measured
1 | COc1ccc(CNC(=O)c2nc3ccc(F)c(OCCc4ccc(O)cc4)c3c(=O)[nH]2)cc1 | 6.8 | > 10 | 48 | > 10 | 1500 | > 10 | 
2 | Cc1cc(CNC(=O)c2nc3ccc(F)c(OCCc4ccc(C(=O)O)cc4)c3c(=O)[nH]2)ccc1F | 2.5 | > 10 | 1.2 | > 10 | 1700 | > 10 | 
3 | COc1ccc(CNC(=O)c2nc3ccc(F)c(OCCF)c3c(=O)[nH]2)cc1 |  |  | 127 |  |  |  | 
4 | COc1ccc(CNC(=O)c2nc3ccc(F)c(OCCc4ccc(C(=O)O)cc4)c3c(=O)[nH]2)cc1 | 2.7 | > 10 | 2.9 | > 10 | 1400 | > 10 | 
5 | COc1cccc(CNC(=O)c2nc3ccc(F)c(F)c3c(=O)[nH]2)c1 |  |  | 118 |  |  |  | 
6 | COc1cccc(CNC(=O)c2nc3ccc(F)c(OCCc4ccc(C(=O)O)cc4)c3c(=O)[nH]2)c1 | 3.2 | > 10 | 1.3 | > 10 | 2400 | > 10 | 
7 | Cc1cc(CNC(=O)c2nc3ccc(F)c(OCCF)c3c(=O)[nH]2)ccc1F | 3.1 | > 10 | 16 | > 10 | 1200 | > 10 | 
8 | COc1ccc(CCOc2c(F)ccc3nc(C(=O)NCc4ccc(F)c(C)c4)[nH]c(=O)c23)cc1 | 9.1 | > 10 | 24 | > 10 | 780 | > 10 | 
9 | Cc1cc(CNC(=O)c2cc(C(=O)NCc3ccc(OCCF)cc3)ncn2)ccc1F |  |  | 52 |  |  |  | 
10 | Cc1cc(CNC(=O)c2cc(C(=O)NCc3ccc(OCC[18F])cc3)ncn2)ccc1F |  |  |  |  |  |  | Drug uptake [3]: ~ 5 %ID/cc; Drug uptake [4]: ~ 12 %ID/cc
11 | O=C(O)c1ccc(CCOc2c(F)ccc3nc(C(=O)NCc4cccc(O)c4)[nH]c(=O)c23)cc1 | 2.8 | > 10 | 1.3 | > 10 | 2100 | > 10 | 
12 | Cc1cc(CNC(=O)c2nc3ccc(F)c(F)c3c(=O)[nH]2)ccc1F |  |  | 106 |  |  |  | 
13 | O=C(NCc1cccc(O)c1)c1nc2ccc(F)c(F)c2c(=O)[nH]1 |  |  | 149 |  |  |  | 
14 | COc1ccc(CCOc2c(F)ccc3nc(C(=O)NCc4ccc(OC)cc4)[nH]c(=O)c23)cc1 |  |  | 113 |  |  |  | 
15 | Cc1cc(CNC(=O)c2nc3ccc(F)c(OCCc4ccc(O[11CH3])cc4)c3c(=O)[nH]2)ccc1F |  |  |  |  |  |  | Drug uptake [5]: ~ 1 % ID/g; Drug uptake [6]: < 7 % ID/g; Drug uptake [7]: ~ 2 % ID/g; Drug uptake [3]: < 0.5 %ID/cc; Drug uptake [8]: < 7 % ID/g; Stability [9]: Stable; Drug uptake [10]: ~ 2 % ID/g; Drug uptake [4]: 9.3 %ID/cc; Drug uptake [11]: ~ 2 % ID/g; logD at 10 min [12]: 3.76; Drug uptake [13]: 3.27 % ID/g; Drug uptake [14]: 7.4 %ID/cc; Drug uptake [15]: ~ 2 % ID/g; Drug uptake [16]: ~ 2 % ID/g; Drug uptake [17]: 129.8 %ID.m^-2; Drug uptake [18]: ~ 2 % ID/g; remaining at 0.5 h [19]: 70%; Tmax [20]: 0.625 min; Drug uptake [21]: 1.83 % ID/g; Drug uptake [22]: ~ 2 % ID/g
16 | Cc1cc(CNC(=O)c2nc3ccc(F)c(OCCc4ccc(O)cc4)c3c(=O)[nH]2)ccc1F | 6.9 | > 10 | 12 | > 10 | 2200 | > 10 | 
17 | COc1ccc(CNC(=O)c2nc3ccc(F)c(F)c3c(=O)[nH]2)cc1 |  |  | 313 |  |  |  | 
